PAFAH2 inh: PAFAH2 (human) inhibition; Q99487; recombinant PAFAH2, FP-rhodamine activity probe, fluorescence polarization; inhibition, % at 3.39 µM; 340,000 compounds, 0.99% hits;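 active means inhibition above the mean over all tested compounds plus 3 SD, cut at about 30% in these data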;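 further: inhibitors block probe labeling of enzyme so polarization drops; 0% = enzyme with DMSO and 100% = wells lacking PAFAH2 protein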
mABHD4 FP: inhibits mouse alpha/beta hydrolase domain 4; inhibition, % at 8.92 µM; AID 720543; Q8VD66; 370,000 compounds, 0.54% hits; purified mABHD4, FP-Rh probe fluorescence polarization;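 active means inhibition exceeding the mean over every tested compound plus 3 SD, cut at about 30% in these data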;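 further: 0% = plate median of compound wells and 100% = S159A mutant with DMSO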
Target sequence (Q8VD66 whole entry, looked up, the tested form may be a part): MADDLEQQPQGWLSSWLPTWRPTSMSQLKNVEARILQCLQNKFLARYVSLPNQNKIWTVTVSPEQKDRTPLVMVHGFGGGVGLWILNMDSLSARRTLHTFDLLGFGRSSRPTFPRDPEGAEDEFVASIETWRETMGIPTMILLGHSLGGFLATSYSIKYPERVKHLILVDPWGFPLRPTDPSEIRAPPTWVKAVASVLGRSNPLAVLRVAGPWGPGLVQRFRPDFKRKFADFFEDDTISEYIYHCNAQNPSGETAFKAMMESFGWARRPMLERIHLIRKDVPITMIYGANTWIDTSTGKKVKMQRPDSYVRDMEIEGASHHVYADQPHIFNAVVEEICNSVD
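Assay system: Wild-type mouse ABHD4 protein | Medium: HEPES pH 7.0 buffer, 150 mM NaCl, 0.01% Pluronic F-127 | Incubation: Enzyme–compound pre-incubation 45 min, then probe 60 min, both 25 °C | Technique: Fluorescence polarization with parallel and perpendicular emission, 525/598 nm | Evaluation: % inhibition of FP-Rh probe binding versus controls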
PAFAH1B3 inh: inhibitors of human PAFAH1B3; Q15102; recombinant PAFAH1B3, FP-rhodamine probe, fluorescence polarization; inhibition, % at 3.39 µM; 340,000 compounds, 0.28% hits;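 active means inhibition above the screen-wide average of all tested compounds plus 3 SD, cut at about 25% in these data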;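 further: 0% = enzyme with DMSO only and 100% = wells lacking PAFAH1B3 protein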
pPAFAH FP inh: pPAFAH (human) enzyme inhibition; recombinant pPAFAH, FP-rhodamine probe fluorescence polarization; inhibition, % at 3.39 µM; 330,000 compounds, 1.5% hits; AID 463082;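 active means inhibition above the mean inhibition across the screen plus 3 SD, cut at about 25% in these data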;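 further: inhibitors block binding of the rhodamine activity-based probe so polarization drops; 0% = enzyme with DMSO and 100% = wells lacking pPAFAH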
PAFAH1B2 FP inh: inhibitors of human PAFAH1B2; inhibition, % at 3.39 µM; AID 492953; 340,000 compounds, 1.2% hits; P68402; recombinant PAFAH1B2, FP-rhodamine activity probe, fluorescence polarization;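 active means inhibition above the mean of all tested compounds plus 3 SD, cut at about 24% in these data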;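 further: 0% = enzyme with DMSO and 100% = wells lacking PAFAH1B2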
Target sequence (P68402 whole entry, looked up): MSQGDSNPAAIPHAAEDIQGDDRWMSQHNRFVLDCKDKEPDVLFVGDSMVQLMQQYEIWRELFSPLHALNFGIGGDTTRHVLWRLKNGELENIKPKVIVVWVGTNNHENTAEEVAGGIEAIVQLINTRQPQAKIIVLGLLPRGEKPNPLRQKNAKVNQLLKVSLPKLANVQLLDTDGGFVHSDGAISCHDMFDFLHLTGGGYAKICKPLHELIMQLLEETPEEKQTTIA
HTRA1 inh: inhibitors of human serine peptidase HTRA1. Q92743. recombinant HTRA1, FP-rhodamine activity-based probe, fluorescence polarization. inhibition, % at 5.96 µM. 340,000 compounds, 0.5% hits; in the data active means inhibition above about 36%;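 further: 0% = enzyme with DMSO and 100% = wells lacking enzyme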
pPAFAH confirm: confirmation of human plasma PAF acetylhydrolase (pPAFAH) inhibitors; shares compounds with pPAFAH FP inh; recombinant pPAFAH, FP-Rh probe fluorescence polarization; inhibition, % at 3.39 µM; 2,300 compounds, 72% hits; AID 463230;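 active means mean inhibition of the triplicate above the hit cutoff set for the earlier primary screen, cut at about 25% in these data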;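 further: 0% = enzyme with DMSO and 100% = wells lacking pPAFAH enzyme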
PAFAH2 FP conf: confirmation of human PAFAH2 inhibitors | shares compounds with PAFAH2 inh | recombinant PAFAH2, FP-rhodamine activity probe, fluorescence polarization | inhibition, % at 3.39 µM | 2,300 compounds, 65% hits | AID 493030;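 active means mean inhibition over three repeats above a set limit taken from the earlier primary screen, cut at about 30% in these data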;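 further: inhibitor blocks binding of rhodamine activity probe so polarization falls; 0% = enzyme with DMSO and 100% = wells lacking PAFAH2 protein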
HTRA1 inh conf: confirmation of human HTRA1 inhibitors; 1,600 compounds, 66% hits; inhibition, % at 5.96 µM; recombinant HTRA1, FP-rhodamine activity-based probe, fluorescence polarization; shares compounds with HTRA1 inh; AID 540248;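 active means mean inhibition over three repeats above a set limit taken from the earlier primary screen, cut at about 37% in these data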;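 further: 0% = HTRA1 with DMSO and 100% = wells lacking HTRA1; inhibitors block probe binding so polarization drops and inhibition rises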
mABHD4 conf: confirmation of mouse ABHD4 inhibitors | purified mABHD4, FP-Rh probe fluorescence polarization | shares compounds with mABHD4 FP | inhibition, % at 8.92 µM | 1,800 compounds, 55% hits | AID 720658;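 active means mean inhibition across replicates above the hit cutoff set in the primary screen, cut at about 30% in these data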;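 further: 0% = wild-type ABHD4 with DMSO and 100% = catalytically dead S159A mutant with DMSO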
The depositor's hits bear a star; . = no result shown. Compounds with a hit are over-represented: about 2.8% of the library has one in this group of screens.

SMILES	PAFAH2 inh	mABHD4 FP	PAFAH1B3 inh	pPAFAH FP inh	PAFAH1B2 FP inh	HTRA1 inh	pPAFAH confirm	mABHD4 conf	others
CC(C)(C)c1ccc(O)c(N=Cc2cc3c(cc2[N+](=O)[O-])OCO3)c1	4.9	49.0*	11.9	41.3*	1.7	39.3*	15.4	40.1*	HTRA1 inh conf=9.0
O=C(O)c1ccc2c(c1)C(=O)/C(=C\c1ccco1)C2=O	17.3	30.1*	35.0*	53.8*	11.6	9.8	18.2	27.6
CC1CCC/C(=C\Nc2ccc(O)cc2)C1=O (stereo unspecified)	-2.1	43.7*	1.5	34.5*	-0.3	39.3*	2.8	22.2	HTRA1 inh conf=9.3
CCCCCCC(=O)Nc1nc(C)c(-c2csc(Nc3cc(OC)ccc3OC)n2)s1	16.4	33.8*	18.3	47.2*	10.8	16.3	41.1*	48.6*
O=C(c1ccco1)N1CCN(CCCCN2C(=O)c3ccccc3C2=O)CC1	5.2	0.9	9.4	0.6	-0.3	-1.5	.	.
Cc1ccc(-c2ccccc2NC(=O)CS(=O)CC(=O)Nc2ccc(C)c(Cl)c2)o1 (stereo unspecified)	3.2	35.9*	3.8	85.3*	22.0	38.8*	8.0	16.1	HTRA1 inh conf=22.0
CC(=O)Oc1ccc2c(c1)O/C(=C\c1ccncc1)C2=O	-7.2	.	2.6	3.2	0.5	4.1	.	.
CCOc1ccccc1C(=O)NCC(=O)OCc1csc(CC(=O)Nc2ccc(C)cc2)n1	29.0	36.3*	2.1	36.7*	0.1	-31.7	18.4	7.3
Cc1nc2ccccc2c(=O)n1/N=C/c1ccc(O)c(O)c1O	45.5*	44.3*	27.1*	86.8*	7.0	49.0*	46.7*	27.3	HTRA1 inh conf=55.5*
CC1=NN(c2cccc(C(=O)O)c2)C(=O)/C1=C\C=C\c1ccco1	48.5*	40.4*	13.0	44.8*	10.1	15.8	32.0*	56.9*
CN(C)C1(CN=Cc2cc(Cl)cc([N+](=O)[O-])c2O)CCCCC1	34.5*	36.4*	4.8	42.0*	7.7	33.9	27.9*	44.9*
CC(=O)c1ccc(N(C(=O)Cn2nnc3ccccc32)C(C(=O)NCc2ccccc2)c2ccccn2)cc1 (stereo unspecified)	-1.5	2.5	4.2	-0.4	7.0	-1.9	.	.
C[C@@H]1OC(C2CCCCC2)N(C)[C@H]2C[C@H]3c4[nH]c5cccc(-c6ccccc6)c5c4CCN3C[C@@H]12 (stereo partly specified)	.	8.8	.	.	.	.	.	.
COc1cc(C2Nc3ccc4ncccc4c3C3=C2C(=O)CCC3)cc(OC)c1O (stereo unspecified)	2.6	4.2	8.3	7.1	0.4	14.9	.	.
Cc1c(Br)c(O)c(Br)c2sc(=O)oc12	-0.9	67.1*	14.4	83.7*	7.0	47.1*	24.0	66.2*	HTRA1 inh conf=1.5
Cc1c(N/N=C(\C#N)C(=O)c2ccc(Cl)cc2)c(=O)n(-c2ccccc2)n1C	-1.3	8.2	7.4	3.6	3.9	1.0	.	.
O=C(O)COc1ccccc1/C=N/NC(=O)c1cc2ccccc2cc1O	0.7	37.2*	2.6	42.9*	4.7	14.1	1.8	12.4
Cc1cc(/C=C2\SC(=S)NC2=O)c(C)n1-c1ccc(O)cc1	20.6	35.4*	12.4	35.2*	11.7	-17.5	45.3*	43.7*
O=C(NCCc1c[nH]c2ccccc12)OCc1cn(Cc2cc(F)cc(F)c2)nn1	.	-8.2	.	.	.	.	.	.
Nc1ccc(Nc2ccccc2)c(S(=O)(=O)O)c1	18.4	63.0*	9.3	60.2*	4.0	57.6*	7.7	43.9*	HTRA1 inh conf=15.0
O=c1oc2ccccc2c(O)c1Cc1cc(Cl)c2cccnc2c1O	20.0	32.8*	14.2	50.2*	6.4	51.9*	65.9*	26.9	HTRA1 inh conf=53.7*
CCc1n[nH]c(=S)n1/N=C/c1ccc2c(c1)OCO2	2.6	-5.1	-3.8	9.4	1.6	0.5	.	.
O=C(Nc1ccc(S(=O)(=O)Nc2nccs2)cc1)c1ccncc1	.	-3.6	.	.	.	.	.	.
O=C(CSc1nnc(-c2ccco2)c(-c2ccco2)n1)Nc1ccccc1	42.0*	50.8*	9.8	59.5*	2.3	18.1	20.9	38.9*	PAFAH2 FP conf=11.1
Cc1ccc(NC(=O)CC(=O)Nc2ccc(C)c(C)c2)cc1C	-7.9	-13.7	5.2	2.0	2.1	-7.8	.	.
SMILES	PAFAH2 inh	mABHD4 FP	PAFAH1B3 inh	pPAFAH FP inh	PAFAH1B2 FP inh	HTRA1 inh	pPAFAH confirm	mABHD4 conf	others
COc1ccc(CNC(=O)COC(=O)c2ccc(C)c(S(=O)(=O)N3CCOCC3)c2)cc1	13.1	-3.9	4.1	13.3	1.8	4.5	.	.
Cc1ccccc1S(=O)(=O)N1CCC(c2nc3ccccc3o2)CC1	.	-3.5	.	.	.	.	.	.
CCCCCCCCCCCCCCCC[n+]1cccc2ccccc21	-3.4	37.3*	-1.1	56.5*	-7.5	64.0*	32.6*	53.6*	HTRA1 inh conf=71.0*
CC(C)(C)c1cc(CCC(=O)NCCc2ccccn2)cc(C(C)(C)C)c1O	0.2	-1.7	6.7	0.4	2.0	-15.2	.	.
COc1ccc(C(=O)OCc2cc(C)ccc2C)cc1S(=O)(=O)N1CCCC1	9.7	-14.7	0.0	2.4	2.4	-38.6	.	.
c1cc(CNc2ccc3c(c2)OCO3)ccn1	1.6	19.3	9.4	11.3	11.6	16.1	.	.
Cn1cnc(S(=O)(=O)N2CCN(c3ccccc3)CC2)c1	3.0	3.8	2.2	1.2	-1.7	7.5	.	.
CC(C)CNC(=O)C1Nc2ccccc2C2C=CCC12 (stereo unspecified)	12.3	13.3	2.5	9.4	0.9	12.1	.	.
CCNC(=S)N/N=C1\C(=O)c2cccc3cccc1c23	-3.3	7.0	11.6	-2.7	2.7	5.2	.	.
CCc1ccc(S(=O)(=O)/N=C2\C=C(Nc3cccc(C(=O)O)c3)C(=O)c3ccccc32)cc1	62.2*	65.3*	62.7*	37.4*	38.9*	69.9*	40.1*	84.0*	HTRA1 inh conf=66.0*
CN(C)c1ccc(O)c2c1CC1CC3[C@@H](N(C)C)C(=O)C(C(N)=O)=C(O)[C@]3(O)C(=O)C1=C2O (stereo partly specified)	33.0*	76.9*	29.4*	53.4*	12.0	29.2	8.0	44.0*
CCCC[C@H]1C2CC(OC(=O)Nc3cccc(C(F)(F)F)c3)C(C2)[C@H]2CCCCN21 (stereo partly specified)	.	2.1	.	.	.	.	.	.
Cc1cc(C)c(S(=O)(=O)/N=C2\C=C(Nc3ccc(C(=O)O)cc3)C(=O)c3ccccc32)c(C)c1	36.1*	71.1*	59.7*	41.9*	26.1*	59.7*	39.7*	.	HTRA1 inh conf=52.2*
CC(C)c1cc(C(C)C)c(S(=O)(=O)N2CCCC(C(=O)N3CCN(Cc4ccccc4)CC3)C2)c(C(C)C)c1 (stereo unspecified)	.	3.3	.	.	.	.	.	.
